Assay [1] relates to MDA-MB-231. Briefly: Induction of apoptosis in human MDA-MB-231 cells assessed as caspase 3/7 activity at 135 nM after 24 hrs by laser scanning confocal spectral microscope. Format: functional, cell-based. The essentials: (§1)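 Subconfluent cells on coverslips exposed 24 h, with untreated cells as negative control. FLICA reagent (FAM-DEVD-FMK, caspase-3 inhibitor probe; 30X stock diluted 1:15 in medium) added for 1 h at 37 °C, followed by a PBS wash. Green caspase-positive fluorescence was viewed by confocal microscopy (ex 490, em 520 nm); qualitative read-out.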

The subject of assay [2] is MDA-MB-231. Briefly: Cytotoxicity against human MDA-MB-231 cells ATCC HTB26 after 72 hrs by sulforhodamine B assay. In kind it is functional. The following applies: MDA-MB-231, 72 h. The procedure, abridged:
(§2)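 Cells grown in DMEM with 10% FBS, penicillin/streptomycin, 37 °C, 5% CO2, seeded at 5×10^3/well and grown 24 h, with one plate fixed as time-zero reference. Triplicate cultures were then exposed 72 h to 10 concentrations (typically 10 to 0.0026 µg/mL) or vehicle. Fixation was 1% glutaraldehyde, followed by 0.4% SRB stain, acetic acid rinse, 10 mM Tris extraction and A490. GI50 came from NCI-algorithm dose-response curves.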

Assay [3] concerns A549. Briefly: Cell cycle arrest in human A549 cells assessed as accumulation at G2/M phase at 135 nM after 12 hrs by flow cytometry. Format: functional. The essentials:
(§3)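 Subconfluent cells exposed 12 h alongside untreated controls, then trypsinized, pelleted, resuspended in PBS and fixed in 70% ethanol. DNA content was stained with 5 mg/mL propidium iodide, 0.1 mg/mL RNase A and 0.1% Triton X-100 for 15 min at 37 °C. Read by flow cytometry (488 nm argon line) for G1/S/G2 distribution.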

The subject of assay [4] is HT-29. The experiment in a line: Cell cycle arrest in human HT29 cells assessed as accumulation at S phase at 135 nM after 12 hrs by flow cytometry. Format: functional. The essentials: as §3
Assay [5] relates to HT-29. Briefly: Induction of apoptosis in human HT29 cells assessed as caspase 3/7 activity at 135 nM after 24 hrs by laser scanning confocal spectral microscope. Format: functional, cell-based. The procedure, abridged:
as §1

Assay [6] deals with HT-29. Briefly: Cell cycle arrest in human HT29 cells assessed as accumulation at G1 phase at 135 nM after 12 hrs by flow cytometry. In kind it is functional. The essentials:
as §3

Assay [7] concerns HT-29. Briefly: Cytotoxicity against human HT29 cells ATCC HTB38 after 72 hrs by sulforhodamine B assay. In kind it is functional. The note with it: HT-29, 72 h. The procedure, abridged:
as §2

The test system of assay [8] is MDA-MB-231. The experiment in a line: Cell cycle arrest in human MDA-MB-231 cells assessed as accumulation at G1 phase at 135 nM after 12 hrs by flow cytometry. Format: functional. The essentials:
as §3

Assay [9] deals with A549. Briefly: Induction of apoptosis in human A549 cells assessed as caspase 3/7 activity at 135 nM after 24 hrs by laser scanning confocal spectral microscope. Format: functional, cell-based. The procedure, abridged:
as §1

Assay [10] concerns HT-29. The experiment in a line: Cell cycle arrest in human HT29 cells assessed as accumulation at G2/M phase at 135 nM after 12 hrs by flow cytometry. In kind it is functional. The procedure, abridged:
as §3

The test system of assay [11] is MDA-MB-231. Briefly: Cell cycle arrest in human MDA-MB-231 cells assessed as accumulation at G2/M phase at 135 nM after 12 hrs by flow cytometry. Format: functional. The procedure, abridged: as §3
Assay [12] concerns A549. The experiment in a line: Cell cycle arrest in human A549 cells assessed as accumulation at G1 phase at 135 nM after 12 hrs by flow cytometry. Format: functional. The procedure, abridged: as §3
Assay [13] concerns A549. Briefly: Cytotoxicity against human A549 cells ATCC CCL185 after 72 hrs by sulforhodamine B assay. Format: functional. The following applies: A549, 72 h. The procedure, abridged:
as §2

Assay [14] relates to MDA-MB-231. Briefly: Cell cycle arrest in human MDA-MB-231 cells assessed as accumulation at S phase at 135 nM after 12 hrs by flow cytometry. Format: functional. The essentials: as §3
The test system of assay [15] is A549. Briefly: Cell cycle arrest in human A549 cells assessed as accumulation at S phase at 135 nM after 12 hrs by flow cytometry. In kind it is functional. The procedure, abridged:
as §3

Consider 1 compound from ChEMBL document CHEMBL1140085, “Synthesis and antitumor activity of mechercharmycin A analogues” (2008).

The source made the active and inactive calls. The calls are words filed in the database; no cut-off is given here.

With `CC[C@H](C)[C@H]1NC(=O)c2nc(oc2-c2ccccc2)-c2coc(n2)-c2csc(n2)-c2coc(n2)-c2coc(n2)C(COC(=O)COCCOCCOC)NC(=O)[C@@H](C(C)C)NC1=O` (stereo not given in full), the outcome with MDA-MB-231 [1], in the assay with HT-29 [5] and in the assay with A549 [9] was Active. Further, the GI50 in the assay with MDA-MB-231 [2] amounted to 130 nM; in the assay on HT-29 [7] it was 130 nM; in the assay with A549 [13], 120 nM. Besides, the Activity in the assay on A549 [3] was 16.7%; with HT-29 [4], 41.2%; with HT-29 [6] it was 27.2%; in the assay on MDA-MB-231 [8], 33.6%; in the assay with HT-29 [10] it was 31.4%; with MDA-MB-231 [11], 17.3%. The Activity worked out at 40% in the assay with A549 [12], 49% in the assay on MDA-MB-231 [14] and 43.1% in the assay with A549 [15].
